CSC inhib – cancer stem cell viability inhibitors, primary screen, luminescence; cancer stem cell-like cells viability; inhibition, % at 7.5 µM; 300,000 compounds, 1.1% hits; AID 2717, 2010; in the data active = inhibition above about 75%; tested in HMLE shEcad cells
Mdm2-MdmX inh – inhibitors of human Mdm2-MdmX association, primary screen, cell-based, luminescence, split luciferase, SaOS-2, uHTS; Protein Mdm4 (Homo sapiens) + E3 ubiquitin-protein ligase Mdm2 (Homo sapiens), …; SaOS-2 split-luciferase Mdm2/MdmX complementation; inhibition, % at 8 µM; 330,000 compounds, 3% hits;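 active = inhibition of at least 50% at 8 µM in the primary screen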
T cruzi inh – inhibitors of intracellular T. cruzi growth, primary screen, luminescence, NIH3T3 host cells. 300,000 compounds, 1.4% hits. T. cruzi beta-gal in NIH3T3, 90 h. inhibition, % (concentration not given with the values). AID 1885, 2009;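 active = mean inhibition across valid replicates above about 55%, limit read from the data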;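 also: signal also drops with host cell toxicity which is not excluded here; 0% = plate median of DMSO wells and 100% = zero luminescence signal; higher percent means less beta-gal luminescence so fewer parasites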
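assay system = mouse NIH/3T3 fibroblasts infected with β-gal-expressing T. cruzi Tulahuen C4 | input = 5,000 NIH/3T3 host cells per well | buffer or medium = DMEM plus 2% FBS | timing = 3 h host attachment, then at least 90 h co-culture | measured by = GalScreen luminescence, 60 min | evaluation = luminescence reflecting intracellular parasite burden, expressed as percent inhibition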
Beta cell apopt – inhibitors of cytokine-induced beta cell apoptosis, primary screen, luminescence; AID 435005, 2010; 300,000 compounds, 0.8% hits; INS-1E cytokine-induced death, ATP luminescence, 48 h; percent of positive-control rescue, neutral wells zero; protection from apoptosis, % (concentration not given with the values);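 active = Every replicate reaches about 75%, or at least half do and their mean reaches it too, limit read from the data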;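 also: 0% = cytokine-treated negative control wells and 100% = positive control rescue; higher means more ATP so stronger rescue from cytokine killing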
Calb FLC – C. albicans growth inhibition with fluconazole, primary screen, CaCi-2 strain, Alamar Blue fluorescence; C. albicans CaCi-2 (fluconazole-resistant clinical isolate) + fluconazole, 48 h; growth inhibition, % (test concentration not listed); 300,000 compounds, 0.57% hits;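 active = growth inhibition above about 58% in most replicates, limit read from the data, passing the limit was not always enough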;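 also: all wells also contain fluconazole at 8 µg/ml as a sub-toxic cotreatment; 0% = median of DMSO wells and 100% = median of geldanamycin control wells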
SKKanGAS inh – S. pyogenes SKKanGAS growth inhibitors in kanamycin, primary screen, streptokinase expression inhibitor project, SKKanGAS strain, BacTiter-Glo luminescence | 6 h | inhibition, % at 7.5 µM | 300,000 compounds, 1.3% hits | AID 1662, 2009;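 active = mean replicate score, as percent of positive control median, at least 50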;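 also: strain carries kanamycin resistance gene driven by streptokinase promoter and grows in 40 µg/ml kanamycin; loss of luminescence reflects streptokinase promoter inhibition or plain growth inhibition; 0% = median of DMSO wells and 100% = positive control at its reference dose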
Mdm2 MdmX conf – Mdm2-MdmX complex disruptors, retested hits, confirmation, luminescence, single concentration. 10,000 compounds, 55% hits. shares compounds with Mdm2-MdmX inh. AID 489028, 2010. inhibition, % at 8 µM. Mdm2-MdmX binding, luminescent assay; in the data active = inhibition above about 40%
Full FLuc ctr – full-length luciferase signal inhibition, confirmation, counter-screen for Mdm2/MdmX interaction inhibitor project, cell-based, single concentration, SaOS-2; shares compounds with Mdm2-MdmX inh; SaOS-2 full-length luciferase counterscreen, luminescence; inhibition, % at 8 µM; 6,200 compounds, 77% hits; AID 504607, 2011;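 active = mean inhibition at 8 µM reaching about 37%, which flags the compound as non-specific, limit read from the data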;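 also: p53-null SaOS-2 cells with luciferase driven by a doxycycline-inducible promoter; compound on cells about two nights before reading with doxycycline added after day one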
* = called active by the depositor; u = inconclusive; x = no result shown. Shown are actives, neighbours in structure and some others; about 5.7% of the full set was active somewhere.

SMILES	CSC inhib	Mdm2-MdmX inh	T cruzi inh	Beta cell apopt	Calb FLC	SKKanGAS inh	Mdm2 MdmX conf	Full FLuc ctr
CCCCn1c(=N)n(CC(=O)c2ccc([N+](=O)[O-])cc2)c2ccccc21	-9.1	54.9*	3.3	3.7	42.1	-2.9	15.5	x
COc1ccc(OC)c(Nc2nc(-c3c(C)nc4ncccn34)cs2)c1	-2.0	75.6*	1.9	2.5	-5.4	2.0	34.0	85.2*
CC1=Nc2cc(C(=O)NCCCN3CCOCC3)ccc2Sc2c(C)ccc(C)c21	46.8	66.1*	19.7	-9.4	2.7	4.1	11.2	x
O=C(NCCC1CCCCN1S(=O)(=O)c1ccc(F)cc1)C(=O)NCCN1CCOCC1 (stereo not drawn)	-17.3	-18.3	-6.8	x	6.4	-8.9	x	x
Cc1cc(C)cc(NS(=O)(=O)c2ccc(-c3cnc(C4CC4)o3)cc2)c1	x	75.3*	12.6	x	-0.1	30.0	68.0*	68.8*
Cn1c(N)c(C(=O)c2ccccc2)c(=O)n(C)c1=O	0.8	20.5	x	-1.2	4.8	-7.1	x	x
O=C(NC(=S)Nc1ccccc1N1CCN(C(=O)c2ccccc2)CC1)c1cccs1	3.4	18.1	-0.7	-2.2	4.5	43.4	x	x
COC(=O)c1c(C)oc2ccc(N(C(=O)Oc3ccccc3)S(=O)(=O)c3ccc(Cl)c([N+](=O)[O-])c3)cc12	62.8	96.3*	25.5	0.1	-12.2	16.6	-12.1	x
O=C(NCC1CCCO1)c1ccc2c(=O)n(Cc3cccc(Br)c3)c(=S)[nH]c2c1 (stereo not drawn)	22.5	58.1*	2.9	20.2	3.7	9.1	30.1	x
Cc1cc(C)c(S(=O)(=O)c2cccc(Br)c2C)c(=O)[nH]1	-9.7	12.0	-15.9	-10.8	6.5	1.8	x	x
Cn1c(SCC(=O)NC2CCCCC2)nnc1-c1cccnc1	x	10.8	3.4	1.2	0.6	-16.4	x	x
COc1ccc(OC)c(Nc2cc(C)nc3ccc(C)cc23)c1	43.8	68.4*	40.5	6.4	0.6	-3.6	58.1*	47.7*
COc1ccc(S(=O)(=O)NCC(c2cccnc2)N2CCN(c3ccc(F)cc3)CC2)cc1C (stereo not drawn)	x	x	44.0	x	4.3	-3.2	x	x
Cc1nn(-c2ccccc2Cl)c(Cl)c1/C=N/Nc1nc2ccccc2s1	26.9	87.4*	5.5	6.9	3.7	7.4	95.8*	56.2*
CCOC(=O)c1c(CSc2nc(C)cc(C)c2C#N)n(C)c2cc(Br)c(OC(C)=O)cc12	5.9	71.8*	-0.5	111.1*	-7.6	2.8	22.6	x
CC(C)Cn1c(=O)c(C(=O)Nc2ccccc2S(N)(=O)=O)c(O)c2ccccc21	54.0	63.5*	-14.4	6.0	-8.4	u	60.3*	26.4
Cn1nnc2c[n+](CC(=O)c3ccc(Cl)cc3)cc(Br)c21	15.9	47.7	8.4	-6.8	-1.0	5.4	x	x
N=c1sc2ccccc2n1-c1ccccc1	-18.7	78.6*	10.0	-1.2	2.9	-0.2	62.2*	56.7*
O=C(CC1C[C@H](C(=O)N2CCOCC2)[C@@]2(CCC3CCCC3)c3[nH]c4ccccc4c3CCN2C1=O)NCC12CC3CC(CC(C3)C1)C2 (stereo partly drawn)	x	84.0*	x	3.1	x	x	67.8*	37.6*
O=C(/C(=C\c1ccccc1)c1nc2ccccc2[nH]1)c1ccc(Cl)cc1	78.6*	99.8*	37.2	2.6	18.1	13.9	-54.4	x
COc1cccc(CN(C)C(=O)c2cc(COc3c(F)cccc3F)on2)c1	6.7	10.1	17.1	-0.4	50.8	0.3	x	x
CCc1nc2c(c(=O)c3ccccc3n2C)c(=O)n1C1CCCCCC1	33.6	51.7*	-6.0	40.6	-6.6	22.4	76.1*	80.7*
CC(C)(C)OC(=O)C[C@H]1C/C=C\C[C@H](CC(=O)NCCO)C(=O)N2CCC[C@@H]2COC1=O	2.5	12.0	x	-4.1	x	x	x	x
O=C(CNC(=O)c1cccc(S(=O)(=O)N2CCc3ccccc32)c1)Nc1ccc(F)c(F)c1F	x	80.9*	x	x	x	x	84.2*	62.1*
Cc1cc(N2CCN(c3ccccc3)CC2)nc(NCc2ccccc2)n1	-14.1	75.7*	55.3*	36.3	x	9.3	32.5	x
SMILES	CSC inhib	Mdm2-MdmX inh	T cruzi inh	Beta cell apopt	Calb FLC	SKKanGAS inh	Mdm2 MdmX conf	Full FLuc ctr
O=C1CC(C(=O)N2CCCc3ccccc32)CN1c1ccc(Cl)cc1 (stereo not drawn)	6.0	-3.6	2.5	-3.9	9.6	-7.0	x	x
Cc1ccc(C(=O)NC(C#N)=C(Cl)Cl)cc1	x	100.3*	52.2	x	u	-2.6	99.3*	53.1*
CN(c1cccc(Cl)c1)S(=O)(=O)c1cccc(C(=O)NN2CCOCC2)c1	-1.1	20.5	x	-6.3	x	x	x	x
COc1ccc(Cl)cc1NC(=O)CN(C)CC(=O)Nc1ccccc1N1CCOCC1	51.7	57.9*	6.6	19.7	-5.5	14.1	54.7*	65.5*
Cc1ccc(SCC(=O)OCC(=O)N(CCC#N)c2ccccc2)cc1C	-7.7	6.9	-0.7	-0.2	1.3	0.7	x	x
COC(=O)c1c(C(=O)c2ccc(Br)cc2)n(C)c2ccccc12	25.1	18.2	x	1.7	x	x	x	x
O=c1[nH]cnc2cc(-c3ccc(Br)cc3)sc12	20.5	-30.1	-2.8	-2.9	1.9	13.3	x	x
COc1cc(C)ccc1OCc1cc(C(=O)N2CCN(C3CCCCC3)CC2)no1	x	-87.0	9.1	x	-2.5	4.0	x	x
Cn1c(=O)oc2cc(S(=O)(=O)N3CCCc4ccccc43)ccc21	72.7	54.6*	-10.9	-5.9	-0.4	-6.4	59.2*	65.2*
CCCCn1c(=N)n(CC(=O)c2ccco2)c2ccccc21	-2.0	-10.7	4.1	3.5	-5.5	-0.7	x	x

Bioassay records (PubChem BioAssay)
